From publication PMC6682128 (ACS Omega, 2019)

Experiments:
Cytotoxicity assay [1] = format: cell-based; conditions: human, Huh7.5-3a (S52) replicon cells
Summary of the method: (§1)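 Replicon cells (Huh5-2, Huh7.5-3a or Huh7.5-4a) were seeded at 10^4 per well and grown 24 h in complete DMEM. They were then exposed for three days to serial dilutions of test compound or DMSO solvent. Lysates were assayed for ATP by chemiluminescence, normalised to Bradford total protein. CC50 was obtained by nonlinear regression against log concentration.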

Cytotoxicity assay [2] = format: cell-based; conditions: human
Summary of the method: as §1

[3] = system: Huh7.5-4a (ED43) replicon cells; assay: Cytotoxicity assay; format: cell-based, human; conditions: ATP levels
Summary of the method: as §1

[4] = system: HCV genotype 1b (+) strand RNA; assay: HCV RNA quantification by RT-qPCR in Huh5-2 replicon cells; format: cell-based, Hepatitis C virus; conditions: 0.05 nM compound, Huh5-2 cells, normalized to YWHAZ
HCV NS5A (Con1) = format: cell-based, Hepatitis C virus; conditions: Huh5-2 cells; for cell viability (nuclei staining with propidium iodide): 0.5 and 0.05 nM; for NS5A protein levels by indirect immunofluorescence: highest compound concentration used (0.5 nM)
[5] = system: HCV genotype 1b (strain Con1) replicon; assay: HCV genotype 1b replicon luciferase assay in Huh5-2 cells; format: cell-based, Hepatitis C virus; conditions: EC50 comparison

Row | Compound | CC50 at 3 days (Cytotoxicity assay [1]) | CC50 at 3 days (Cytotoxicity assay [2]) | CC50, genotype 4a (ED43) [3] | HCV RNA replication reduced to (relative to control) [4] | cell viability (nuclei staining with propidium iodide) (HCV NS5A (Con1)) | NS5A protein levels by indirect immunofluorescence (HCV NS5A (Con1)) | fold more active than 2o [5]
1 | COC(=O)N[C@H](C(=O)N1CCC[C@H]1C(=O)Nc1cccc(C#CC#Cc2cccc(NC(=O)[C@@H]3CCCN3C(=O)[C@@H](NC(=O)OC)C(C)C)c2)c1)C(C)C [2a, Dimethyl((2S,2′S)-((2S,2′S)-(((buta-1,3-diyne-1,4-diylbis(3,1-phenylene))bis(azanediyl))bis(carbonyl))bis(pyrrolidine-2,1-diyl))bis(3-methyl-1-oxobutane-1,2-diyl))dicarbamate] | > 200 µM | > 200 µM | >200 000 nM | – | – | – | –
2 | CCOC(=O)N[C@@H](CC(C)C)C(=O)N1CCC[C@H]1C(=O)Nc1cccc(C#CC#Cc2cccc(NC(=O)[C@@H]3CCCN3C(=O)[C@H](CC(C)C)NC(=O)OCC)c2)c1 [2f, Diethyl((2S,2′S)-((2S,2′S)-(((buta-1,3-diyne-1,4-diylbis(3,1-phenylene))bis(azanediyl))bis(carbonyl))bis(pyrrolidine-2,1-diyl))bis(4-methyl-1-oxopentane-1,2-diyl))dicarbamate] | > 200 µM | > 200 µM | >200 000 nM | ~90% | not affected | almost undetectable levels | –
3 | COC(=O)N[C@H](CC(C)C)C(=O)N1CCC[C@H]1C(=O)Nc1cccc(C#CC#Cc2cccc(NC(=O)[C@@H]3CCCN3C(=O)[C@@H](CC(C)C)NC(=O)OC)c2)c1 [2p, Dimethyl((2R,2′R)-((2S,2′S)-(((buta-1,3-diyne-1,4-diylbis(3,1-phenylene))bis(azanediyl))bis(carbonyl))bis(pyrrolidine-2,1-diyl))bis(4-methyl-1-oxopentane-1,2-diyl))dicarbamate] | > 200 µM | > 200 µM | >200 000 nM | – | – | – | about 3 × 10^5 fold
4 | CCOC(=O)N[C@H](CC(C)C)C(=O)N1CCC[C@H]1C(=O)Nc1cccc(C#CC#Cc2cccc(NC(=O)[C@@H]3CCCN3C(=O)[C@@H](CC(C)C)NC(=O)OCC)c2)c1 [2q, Diethyl((2R,2′R)-((2S,2′S)-(((buta-1,3-diyne-1,4-diylbis(3,1-phenylene))bis(azanediyl))bis(carbonyl))bis(pyrrolidine-2,1-diyl))bis(4-methyl-1-oxopentane-1,2-diyl))dicarbamate] | > 200 µM | > 200 µM | >200 000 nM | 56% | not affected | almost undetectable levels | –
5 | COC(=O)N[C@H](C(=O)N1CCC[C@H]1c1nc(-c2ccc(-c3ccc(-c4c[nH]c([C@@H]5CCCN5C(=O)[C@@H](NC(=O)OC)C(C)C)n4)cc3)cc2)c[nH]1)C(C)C [daclatasvir, reference compound] | 17.7 µM | 17.7 µM | 17 700 nM | – | – | – | –
